From ChEMBL document CHEMBL1153135, “Reaction of naphthoquinones with substituted nitromethanes. Facile synthesis and antifungal activity of naphtho[2,3-d]isoxazole-4,9-diones” (2010)
≈ marks a conversion by molar mass, not a printed value.

Tests used:
Type in all cases: functional
Candida albicans [1] = test: Antifungal activity against Candida albicans PYCC 3436 after 48 hrs; settings: PYCC 3436, 48 h
Procedure, shortened: (§1)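 Broth microdilution after modified CLSI M27-A in SG minimal medium (yeast nitrogen base without amino acids, 2% glucose). Compounds dissolved in DMSO (1 mg/mL), diluted 10-fold in SG, then 30 final concentrations from 97.5 to 0.0025 µg/mL. About 5 × 10³ cells/well, in triplicate. Incubated at 30 °C for 48 h, OD 655 nm read as % of DMSO control; MIC50 by probit analysis of mean values.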

Nakaseomyces glabratus = test: Antifungal activity against Candida glabrata PYCC 2418 after 48 hrs; settings: PYCC 2418, 48 h; procedure, shortened: as §1
Candida albicans [2] = test: Antifungal activity against Candida albicans ATCC 90028 after 48 hrs; settings: ATCC 90028, 48 h; procedure, shortened: as §1
Candida parapsilosis [3] = test: Antifungal activity against Candida parapsilosis ATCC 22019 after 48 hrs; settings: Lodderomyces parapsilosis, ATCC 22019, 48 h; procedure, shortened: as §1
Candida parapsilosis [4] = test: Antifungal activity against Candida parapsilosis PYCC 2545 after 48 hrs; settings: Lodderomyces parapsilosis, PYCC 2545, 48 h; procedure, shortened: as §1
Pichia kudriavzevii = test: Antifungal activity against Candida krusei PYCC 3341 after 48 hrs; settings: PYCC 3341, 48 h; procedure, shortened: as §1

MIC50 (Candida albicans [1]) | MIC50 (Nakaseomyces glabratus) | MIC50 (Candida albicans [2]) | MIC50 (Candida parapsilosis [3]) | MIC50 (Candida parapsilosis [4]) | MIC50 (Pichia kudriavzevii) | SMILES
1.8 µM (≈ 0.488 µg/mL) | 0.6 µM (≈ 0.163 µg/mL) | 11.5 µM (≈ 3.12 µg/mL) | 1.7 µM (≈ 0.461 µg/mL) | 0.6 µM (≈ 0.163 µg/mL) | 2.3 µM (≈ 0.624 µg/mL) | CCOC(=O)c1noc2c1C(=O)c1ccccc1C2=O
1.6 µM (≈ 0.485 µg/mL) | 47.6 µM (≈ 14.4 µg/mL) | 71.2 µM (≈ 21.6 µg/mL) | 3.3 µM (≈ 1 µg/mL) | 13.2 µM (≈ 4 µg/mL) | 21.2 µM (≈ 6.43 µg/mL) | O=C(c1ccccc1)c1noc2c1C(=O)c1ccccc1C2=O
0.5 µM (≈ 0.462 µg/mL) | 0.4 µM (≈ 0.37 µg/mL) | 1.2 µM (≈ 1.11 µg/mL) | 0.5 µM (≈ 0.462 µg/mL) | 0.5 µM (≈ 0.462 µg/mL) | 1 µM (≈ 0.924 µg/mL) | C[C@@H]1[C@H](O)[C@@H](C)/C=C/C=C/C=C/C=C/C=C/C=C/C=C/[C@H](O[C@@H]2O[C@H](C)[C@@H](O)[C@H](N)[C@@H]2O)C[C@@H]2O[C@](O)(C[C@@H](O)C[C@@H](O)[C@H](O)CC[C@@H](O)C[C@@H](O)CC(=O)O[C@H]1C)C[C@H](O)[C@H]2C(=O)O [AMPHOTERICIN B]

The remaining lines, values behind:

SMILES | MIC50 (Candida albicans [1]) | MIC50 (Nakaseomyces glabratus) | MIC50 (Candida albicans [2]) | MIC50 (Candida parapsilosis [3]) | MIC50 (Candida parapsilosis [4]) | MIC50 (Pichia kudriavzevii)
CCOC1=C(Cl)C(=O)c2ccccc2C1=O | 9.5 µM (≈ 2.25 µg/mL) | 3.8 µM (≈ 0.899 µg/mL) | 202 µM (≈ 47.9 µg/mL) | 40.4 µM (≈ 9.56 µg/mL) | 48.3 µM (≈ 11.4 µg/mL) | 3.9 µM (≈ 0.923 µg/mL)
COC1=C(Cl)C(=O)c2ccccc2C1=O | 10.4 µM (≈ 2.32 µg/mL) | 16.7 µM (≈ 3.72 µg/mL) | 73.9 µM (≈ 16.5 µg/mL) | 4.7 µM (≈ 1.05 µg/mL) | 5.3 µM (≈ 1.18 µg/mL) | 4.6 µM (≈ 1.02 µg/mL)
CCOC(=O)CC1=C(Br)C(=O)c2ccccc2C1=O | 0.9 µM (≈ 0.291 µg/mL) | 12 µM (≈ 3.88 µg/mL) | 4.5 µM (≈ 1.45 µg/mL) | 3.2 µM (≈ 1.03 µg/mL) | 1.1 µM (≈ 0.355 µg/mL) | –
O=C1c2ccccc2C(=O)c2c(S(=O)(=O)c3ccccc3)noc21 | 2.5 µM (≈ 0.848 µg/mL) | 1.5 µM (≈ 0.509 µg/mL) | 56.7 µM (≈ 19.2 µg/mL) | 6.1 µM (≈ 2.07 µg/mL) | 1.6 µM (≈ 0.543 µg/mL) | 9.7 µM (≈ 3.29 µg/mL)
COC(=O)c1noc2c1C(=O)c1ccccc1C2=O | 0.7 µM (≈ 0.18 µg/mL) | 2.6 µM (≈ 0.669 µg/mL) | 12.2 µM (≈ 3.14 µg/mL) | 1.8 µM (≈ 0.463 µg/mL) | 1.3 µM (≈ 0.334 µg/mL) | 2.4 µM (≈ 0.617 µg/mL)
